Assay results from ChEMBL document CHEMBL1128406, “Effects of tubercidin and its 5'-O-methyl ether on adenosine receptors and mediator release functions in mast cells” (1995).

What was measured:
CHO-K1-BH4 [1] = assay: Compound is tested for cytotoxicity in Chinese hamster ovary cells (CHO-K1-BH4) in the absence of S-9 microsome fraction at concentration 0 micro M; assay type: functional, Cricetulus griseus
Procedure, shortened: (§1)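 CHO-K1-BH4 cells exposed to the test article for 5 h with no exogenous S-9 microsome fraction, then given an overnight recovery period without compound. Relative cytotoxicity was scored afterwards, following the contract lab's CYT/CHO protocol.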

CHO-K1-BH4 [2] = assay: Compound is tested for cytotoxicity in Chinese hamster ovary cells (CHO-K1-BH4) in the absence of S-9 microsome fraction at concentration 0.4 micro M; assay type: functional, Cricetulus griseus; procedure, shortened: as §1
CHO-K1-BH4 [3] = assay: Compound is tested for cytotoxicity in Chinese hamster ovary cells (CHO-K1-BH4) in the absence of S-9 microsome fraction at concentration 3.7 micro M; assay type: functional, Cricetulus griseus; procedure, shortened: as §1
CHO-K1-BH4 [4] = assay: Compound is tested for cytotoxicity in Chinese hamster ovary cells (CHO-K1-BH4) in the absence of S-9 microsome fraction at concentration 360 micro M; assay type: functional, Cricetulus griseus; procedure, shortened: as §1
CHO-K1-BH4 [5] = assay: Compound is tested for cytotoxicity in Chinese hamster ovary cells (CHO-K1-BH4) in the absence of S-9 microsome fraction at concentration 37 micro M; assay type: functional, Cricetulus griseus; procedure, shortened: as §1
CHO-K1-BH4 [6] = assay: Compound is tested for cytotoxicity in Chinese hamster ovary cells (CHO-K1-BH4) in the presence of S-9 microsome fraction at concentration 3.7 micro M; assay type: functional, Cricetulus griseus
Procedure, shortened: (§2)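 CHO-K1-BH4 cells exposed to the test article for 5 h with an S-9 microsome fraction present, then given an overnight compound-free recovery period. Relative cytotoxicity was assessed after recovery.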

CHO-K1-BH4 [7] = assay: Compound is tested for cytotoxicity in Chinese hamster ovary cells (CHO-K1-BH4) in the presence of S-9 microsome fraction at concentration 360 micro M; assay type: functional, Cricetulus griseus; procedure, shortened: as §2
CHO-K1-BH4 [8] = assay: Compound is tested for cytotoxicity in Chinese hamster ovary cells (CHO-K1-BH4) in the presence of S-9 microsome fraction at concentration 37 micro M; assay type: functional, Cricetulus griseus; procedure, shortened: as §2
Mus musculus = species on record: Mus musculus; assay: Compound is evaluated for the ability to inhibit the passive cutaneous anaphylaxis (PCA) reaction in mouse in presence of Ag; assay type: functional
CHO-K1-BH4 [9] = assay: Compound is tested for cytotoxicity in Chinese hamster ovary cells (CHO-K1-BH4) in the absence of S-9 microsome fraction at concentration 0.1*10e-4 micro M; assay type: functional, Cricetulus griseus
Procedure, shortened: (§3)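 CHO-K1-BH4 cells exposed to test article for 5 h, with or without exogenous S-9 microsome fraction, then recovered overnight without compound before relative cytotoxicity was scored.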

CHO-K1-BH4 [10] = assay: Compound is tested for cytotoxicity in Chinese hamster ovary cells (CHO-K1-BH4) in the absence of S-9 microsome fraction at concentration 1.1*10e-4 micro M; assay type: functional, Cricetulus griseus; procedure, shortened: as §3
CHO-K1-BH4 [11] = assay: Compound is tested for cytotoxicity in Chinese hamster ovary cells (CHO-K1-BH4) in the absence of S-9 microsome fraction at concentration 11.4*10e-4 micro M; assay type: functional, Cricetulus griseus; procedure, shortened: as §3
CHO-K1-BH4 [12] = assay: Compound is tested for cytotoxicity in Chinese hamster ovary cells (CHO-K1-BH4) in the absence of S-9 microsome fraction at concentration 114*10e-4 micro M; assay type: functional, Cricetulus griseus; procedure, shortened: as §3
CHO-K1-BH4 [13] = assay: Compound is tested for cytotoxicity in Chinese hamster ovary cells (CHO-K1-BH4) in the absence of S-9 microsome fraction at concentration 9 micro M; assay type: functional, Cricetulus griseus; procedure, shortened: as §3
CHO-K1-BH4 [14] = assay: Compound is tested for cytotoxicity in Chinese hamster ovary cells (CHO-K1-BH4) in the presence of S-9 microsome fraction at concentration 0.1*10e-4 micro M; assay type: functional, Cricetulus griseus; procedure, shortened: as §3
CHO-K1-BH4 [15] = assay: Compound is tested for cytotoxicity in Chinese hamster ovary cells (CHO-K1-BH4) in the presence of S-9 microsome fraction at concentration 1.1*10e-4 micro M; assay type: functional, Cricetulus griseus; procedure, shortened: as §3
CHO-K1-BH4 [16] = assay: Compound is tested for cytotoxicity in Chinese hamster ovary cells (CHO-K1-BH4) in the presence of S-9 microsome fraction at concentration 11.4*10e-4 micro M; assay type: functional, Cricetulus griseus; procedure, shortened: as §3
CHO-K1-BH4 [17] = assay: Compound is tested for cytotoxicity in Chinese hamster ovary cells (CHO-K1-BH4) in the presence of S-9 microsome fraction at concentration 114*10e-4 micro M; assay type: functional, Cricetulus griseus; procedure, shortened: as §3
CHO-K1-BH4 [18] = assay: Compound is tested for cytotoxicity in Chinese hamster ovary cells (CHO-K1-BH4) in the absence of S-9 microsome fraction at concentration 0.17 micro M; assay type: functional, Cricetulus griseus; procedure, shortened: as §1
CHO-K1-BH4 [19] = assay: Compound is tested for cytotoxicity in Chinese hamster ovary cells (CHO-K1-BH4) in the absence of S-9 microsome fraction at concentration 1.1 micro M; assay type: functional, Cricetulus griseus; procedure, shortened: as §1
CHO-K1-BH4 [20] = assay: Compound is tested for cytotoxicity in Chinese hamster ovary cells (CHO-K1-BH4) in the absence of S-9 microsome fraction at concentration 11 micro M; assay type: functional, Cricetulus griseus; procedure, shortened: as §1
CHO-K1-BH4 [21] = assay: Compound is tested for cytotoxicity in Chinese hamster ovary cells (CHO-K1-BH4) in the absence of S-9 microsome fraction at concentration 1136 micro M; assay type: functional, Cricetulus griseus; procedure, shortened: as §1
CHO-K1-BH4 [22] = assay: Compound is tested for cytotoxicity in Chinese hamster ovary cells (CHO-K1-BH4) in the presence of S-9 microsome fraction at concentration 0.17 micro M; assay type: functional, Cricetulus griseus; procedure, shortened: as §2
CHO-K1-BH4 [23] = assay: Compound is tested for cytotoxicity in Chinese hamster ovary cells (CHO-K1-BH4) in the presence of S-9 microsome fraction at concentration 1.1 micro M; assay type: functional, Cricetulus griseus; procedure, shortened: as §2
CHO-K1-BH4 [24] = assay: Compound is tested for cytotoxicity in Chinese hamster ovary cells (CHO-K1-BH4) in the presence of S-9 microsome fraction at concentration 11 micro M; assay type: functional, Cricetulus griseus; procedure, shortened: as §2
CHO-K1-BH4 [25] = assay: Compound is tested for cytotoxicity in Chinese hamster ovary cells (CHO-K1-BH4) in the presence of S-9 microsome fraction at concentration 1136 micro M; assay type: functional, Cricetulus griseus; procedure, shortened: as §2
CHO-K1-BH4 [26] = assay: Compound is tested for cytotoxicity in Chinese hamster ovary cells (CHO-K1-BH4) in the presence of S-9 microsome fraction at concentration 114 micro M; assay type: functional, Cricetulus griseus; procedure, shortened: as §2

## COC[C@H]1OC(n2ccc3c(N)ncnc32)[C@H](O)[C@@H]1O (stereo partly drawn)
CHO-K1-BH4 [1]
  Inhibition: 0%
CHO-K1-BH4 [2]
  Inhibition: 0%
CHO-K1-BH4 [3]
  Inhibition: 12%
CHO-K1-BH4 [4]
  Inhibition: 37%
CHO-K1-BH4 [5]
  Inhibition: 30%
CHO-K1-BH4 [6]
  Inhibition: 2%
CHO-K1-BH4 [7]
  Inhibition: 99%
CHO-K1-BH4 [8]
  Inhibition: 36%
Mus musculus
  grade: 1.75

## Nc1ncnc2c1ccn2[C@@H]1O[C@H](CO)[C@@H](O)[C@H]1O [TUBERCIDIN]
CHO-K1-BH4 [9]
  Inhibition: 10%
CHO-K1-BH4 [10]
  Inhibition: 16%
CHO-K1-BH4 [11]
  Inhibition: 92%
CHO-K1-BH4 [12]
  Inhibition: 100%
CHO-K1-BH4 [13]
  Inhibition: 11%
CHO-K1-BH4 [14]
  Inhibition: 4%
CHO-K1-BH4 [15]
  Inhibition: 9%
CHO-K1-BH4 [16]
  Inhibition: 80%
CHO-K1-BH4 [17]
  Inhibition: 100%
Mus musculus
  grade: 1.17

## Nc1ncnc2c1ncn2[C@@H]1O[C@H](CO)[C@@H](O)[C@H]1O [ADENOSINE]
CHO-K1-BH4 [18]
  Inhibition: 0%
CHO-K1-BH4 [19]
  Inhibition: 22%
CHO-K1-BH4 [20]
  Inhibition: 19%
CHO-K1-BH4 [21]
  Inhibition: 43%
CHO-K1-BH4 [22]
  Inhibition: 0.04%
CHO-K1-BH4 [23]
  Inhibition: 8%
CHO-K1-BH4 [24]
  Inhibition: 0%
CHO-K1-BH4 [25]
  Inhibition: 7%
CHO-K1-BH4 [26]
  Inhibition: 0%
